Here are results for 3 molecules from article PMC8132106 (Cancer chemotherapy and pharmacology, 2019).

Like-named read-outs stand apart in the source and are kept apart here.

One series concerns AR + TNBC. The following applies: cited from earlier work.
Another series deals with mCRPC. The following applies: compared to placebo, cited from earlier work.
For series [1] the following is noted: men taking 600 mg QD; cited from earlier work.
Series [2] in a line: Previously reported noncompartmental clinical PK of seviteronel. Format: in vivo, human. The note with it: with BID dosing, predicted from half-lives of 6.4 to 9.2 h.
The test system of another series is CYP2C9. The note with it: 1uM substrate over 60 min; ref unpublished data on file; cited from earlier work.
A short description of series [3]: Noncompartmental analysis of seviteronel plasma PK in patients. Format: in vivo, human.
For series [4] the following is noted: cited from earlier work.
A further series relates to CYP3A4. The note with it: 1μM substrate over 60 min; ref unpublished data on file; cited from earlier work.
For the next series, the system named is CYP2C19. The following applies: 1uM substrate over 60 min; ref unpublished data on file; cited from earlier work.
In the next series the test system is CYP17 lyase. The following applies: cited from earlier work.
Series [5] is described as follows: Population PK model of seviteronel. It is filed as in vivo, human. The following applies: for predicted accumulation: from simulated half-life 17.5 h. A digest of the protocol:
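Dense and sparse plasma concentrations (sparse from cycle 1 day 14, then every other cycle; LC-MS/MS; BQL excluded) were pooled; fed and fasted first doses counted as separate patients. One-, two- and three-compartment models with first-order or saturable absorption/elimination were tested, with exponential between-subject variability. Covariates tested: sex, body weight, prandial status, dexamethasone. Selection used OFV (−2LL; ΔOFV > 3.84, α = 0.05). Evaluation used a VPC with 200 simulated replicates (5th/50th/95th percentiles) and a split-off trough validation dataset.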

[6] abbreviates: apparent oral inter-compartmental clearance.
[7] abbreviates: apparent oral total systemic clearance.
[8] abbreviates: apparent oral volume of distribution of the central compartment.
Where [9] appears, read: apparent oral volume of distribution of the peripheral compartment.
The mark [10] stands for this setting: transit rate between compartments of the transit absorption model.

On to `CC(=O)O[C@H]1CC[C@@]2(C)C(=CC[C@@H]3[C@@H]2CC[C@]2(C)C(c4cccnc4)=CC[C@@H]32)C1` [abiraterone acetate], for which, in the series with AR + TNBC (in combination with prednisone, women with AR + (> 0% by IHC) TNBC), the “radiographic progression-free survival (rPFS)” value is 11.2 weeks.

Take `CNC(=O)c1ccc(N2C(=S)N(c3ccc(C#N)c(C(F)(F)F)c3)C(=O)C2(C)C)cc1F` [enzalutamide]: in the series with mCRPC (post-chemotherapy), the “improvement in overall survival (OS)” value is reported as 4.8 mo and the “overall reduction in risk of death” value is 37%. In the series with mCRPC (pre-chemotherapy), the “improvement in overall survival (OS)” value was 2.4 mo and the “overall reduction in risk of death” value was 29%. Further, in the series with AR + TNBC (single-arm, open-label study, women with AR + (≥ 10% by IHC) TNBC), the “radiographic progression-free survival (rPFS)” value was 14.7 weeks.

With `CC(C)[C@](O)(c1ccc2cc(OC(F)F)c(OC(F)F)cc2c1)c1c[nH]nn1` [seviteronel], the CMAX in series [1] is 4403 ± 1817 ng/mL. Moreover, the “predicted accumulation to steady-state” value in series [2] is reported as 37–68%. Besides, the loss of substrate in the series on CYP2C9 is on record as 100%. The “food effect on PK” value in [3] (Study 001, fasted vs fed) is “no statistically-significant food effect”. Further, the “half-life longer with 48 h sampling than calculated with 0–24 h sampling” value in [3] (Study 002) is recorded as ~ 60%. For the same molecule, the “steady-state AUCTAU higher than first-dose AUCINF” value in series [3] (Study 002, QD dosing) is reported as ~ 60%. Also, the “steady-state trough levels with vs without dexamethasone” value in [3] (dexamethasone 0.5 mg daily co-administration) was “no statistically significant differences were observed”. The accumulation at steady-state in series [3] (observed plasma concentrations, Fig. 1) is on record as ~ 60%. The DLTs result in series [4] (450 mg QD) is “no reported DLTs”. The “time for drug-related adverse events to resolve to baseline” value in [4] (CRPC men treated with seviteronel) is given as 2–3 weeks. The “Grade 1 events, 600 mg QD relative to 450 mg QD” value in [4] (women) was “five times more”. Moreover, in the series with CYP3A4, the loss of substrate is recorded as 57%. The loss of substrate with CYP2C19 is given as 100%. Also, the “selectivity for inhibition of CYP17 lyase versus hydroxylase” value in the series on CYP17 lyase is recorded as “tenfold”. For the same molecule, in series [5] (200 replicates), the “CL/F, bootstrap mean estimate” value is 6.89 L/h; the “Ka, bootstrap mean estimate” value was 2.47 h⁻¹; the “Ktr, bootstrap mean estimate” value was 1.98 L/h; the “Q/F, bootstrap mean estimate” value was 6.99 L/h. Besides, in [5] (200 replicates), the “V/F, bootstrap mean estimate” value is 99.97 L and the “Vp/F, bootstrap mean estimate” value was 352.6 L. For the same molecule, the “BSV on CL/F” value in series [5] (after accounting for sex effect) was 45%. Also, in [5] (setting [6]), the “Q/F, base model estimate” value is given as 6.99 L/h and the “Q/F, final model estimate” value is given as 6.99 L/h. Also, in series [5] (setting [7]), the “CL/F, base model estimate” value is listed as 7.15 L/h and the “CL/F, final model estimate” value is on record as 6.69 L/h. Moreover, in series [5] (setting [8]), the “V/F, base model estimate” value is 69.9 L and the “V/F, final model estimate” value is recorded as 99.97 L. For the same molecule, in [5] (setting [9]), the “Vp/F, base model estimate” value is given as 369 L and the “Vp/F, final model estimate” value is listed as 343.4 L. Besides, the “BSV of V/F” value in series [5] (before sex and body weight were included on CL/F) is reported as 62.9%. The “dCLdSex, final model estimate” value in [5] (covariate effect on CL/F by Sex) is given as 0.5883. Moreover, in [5] (covariate effect on CL/F by Sex, 200 replicates), the “dCLdSex, bootstrap mean estimate” value was 0.559. Further, the “dCLdWt, final model estimate” value in series [5] (covariate effect on CL/F by body weight) is 0.2514. Also, the “dCLdWt, bootstrap mean estimate” value in series [5] (covariate effect on CL/F by body weight, 200 replicates) is listed as 0.3595. Besides, in series [5] (final model), the “Between subject variability (%CV; ω) on Ka” value turned out to be 133%, the “Between subject variability (%CV; ω) on Ktr” value was 94.9%, the “Between subject variability (%CV; ω) on Q/F” value is 51.5% and the “Between subject variability (%CV; ω) on V/F” value is listed as 51.4%. Also, the “Between subject variability (%CV; ω) on Vp/F” value in series [5] (final model) is on record as 35.9%. In addition, in [5] (final model, sex and body weight on CL/F), the “Between subject variability (%CV; ω) on CL/F” value is listed as 37.4%. In [5] (first-order absorption rate), the “Ka, base model estimate” value was 1.99 h⁻¹ and the “Ka, final model estimate” value is 2.49 h⁻¹. In addition, the “BSV on CL/F” value in series [5] (overall, before covariates) worked out at 59.6%. Also, in [5] (setting [10]), the “Ktr, base model estimate” value is 1.99 L/h and the “Ktr, final model estimate” value was 1.99 L/h. In addition, the predicted accumulation in [5] (with BID dosing) is listed as 164%. Moreover, in series [5] (with QD dosing), the predicted accumulation is 63%.
